Structures are written as SMILES. pKi: −log10 of the molar value. A value given as a limit tells only on which side of the number the result lay.

The target of assay [1] is Neuronal acetylcholine receptor subunit alpha-7 (Rattus norvegicus, UniProt Q05941). The experiment in a line: Binding affinity to subtype Nicotinic acetylcholine receptor alpha7 using [3H]-MLA as radioligand in rat brain. Format: tissue-based. The procedure, abridged:
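Rat brain membrane fractions in HEPES-salt solution, competition against [3H]MLA at 22 °C. Nonspecific binding defined with 1 μM MLA. […] Mean ± SEM of 3-5 independent experiments.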

The target in assay [2] is Neuronal acetylcholine receptor; alpha4/beta2 (Rattus norvegicus, UniProt P09483+P12390). The experiment in a line: Binding affinity to Nicotinic acetylcholine receptor alpha4-beta2 using +/-[3H]epibatidine as radioligand in rat brain. In kind it is tissue-based. In a few lines: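 Crude synaptic P2 membranes from Sprague–Dawley rat forebrain (cerebellum and medulla excluded), washed in HEPES-salt buffer pH-unspecified (HEPES 15 mM, NaCl 120 mM, KCl 5.4 mM, MgCl2 0.8 mM, CaCl2 1.8 mM). Mean ± SEM, n = 3-5.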
Chain of Neuronal acetylcholine receptor; alpha4/beta2 (P09483 whole entry): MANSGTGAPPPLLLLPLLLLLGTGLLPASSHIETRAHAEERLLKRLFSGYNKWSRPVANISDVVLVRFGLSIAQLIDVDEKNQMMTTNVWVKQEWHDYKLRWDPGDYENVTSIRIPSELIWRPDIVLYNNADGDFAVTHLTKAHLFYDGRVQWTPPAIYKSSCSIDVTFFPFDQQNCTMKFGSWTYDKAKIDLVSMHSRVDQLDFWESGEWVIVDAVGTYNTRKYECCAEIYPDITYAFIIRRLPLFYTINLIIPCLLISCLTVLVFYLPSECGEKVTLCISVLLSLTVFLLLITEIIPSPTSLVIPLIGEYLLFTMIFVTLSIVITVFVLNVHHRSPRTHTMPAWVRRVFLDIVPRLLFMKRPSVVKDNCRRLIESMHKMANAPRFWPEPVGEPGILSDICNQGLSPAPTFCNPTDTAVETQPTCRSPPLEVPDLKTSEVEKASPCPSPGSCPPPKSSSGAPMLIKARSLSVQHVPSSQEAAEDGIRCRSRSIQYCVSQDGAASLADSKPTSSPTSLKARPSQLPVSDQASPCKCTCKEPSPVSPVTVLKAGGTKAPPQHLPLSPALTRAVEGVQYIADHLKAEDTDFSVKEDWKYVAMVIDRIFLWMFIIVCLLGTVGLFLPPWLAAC
Chain of Neuronal acetylcholine receptor; alpha4/beta2 (P12390 whole entry): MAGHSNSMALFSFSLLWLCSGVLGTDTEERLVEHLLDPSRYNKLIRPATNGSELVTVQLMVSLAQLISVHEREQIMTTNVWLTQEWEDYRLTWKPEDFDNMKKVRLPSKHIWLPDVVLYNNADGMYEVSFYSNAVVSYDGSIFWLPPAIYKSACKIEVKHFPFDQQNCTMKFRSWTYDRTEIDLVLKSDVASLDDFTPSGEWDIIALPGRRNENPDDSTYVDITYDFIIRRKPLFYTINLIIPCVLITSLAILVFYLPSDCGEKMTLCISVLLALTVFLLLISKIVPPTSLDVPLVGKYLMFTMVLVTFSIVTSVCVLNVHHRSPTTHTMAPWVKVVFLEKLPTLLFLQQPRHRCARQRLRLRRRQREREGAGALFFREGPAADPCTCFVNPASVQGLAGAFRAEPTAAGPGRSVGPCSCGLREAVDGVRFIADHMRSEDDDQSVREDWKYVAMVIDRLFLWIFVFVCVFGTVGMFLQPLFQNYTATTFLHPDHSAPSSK

Chain of Neuronal acetylcholine receptor subunit alpha-7 (Q05941 whole entry): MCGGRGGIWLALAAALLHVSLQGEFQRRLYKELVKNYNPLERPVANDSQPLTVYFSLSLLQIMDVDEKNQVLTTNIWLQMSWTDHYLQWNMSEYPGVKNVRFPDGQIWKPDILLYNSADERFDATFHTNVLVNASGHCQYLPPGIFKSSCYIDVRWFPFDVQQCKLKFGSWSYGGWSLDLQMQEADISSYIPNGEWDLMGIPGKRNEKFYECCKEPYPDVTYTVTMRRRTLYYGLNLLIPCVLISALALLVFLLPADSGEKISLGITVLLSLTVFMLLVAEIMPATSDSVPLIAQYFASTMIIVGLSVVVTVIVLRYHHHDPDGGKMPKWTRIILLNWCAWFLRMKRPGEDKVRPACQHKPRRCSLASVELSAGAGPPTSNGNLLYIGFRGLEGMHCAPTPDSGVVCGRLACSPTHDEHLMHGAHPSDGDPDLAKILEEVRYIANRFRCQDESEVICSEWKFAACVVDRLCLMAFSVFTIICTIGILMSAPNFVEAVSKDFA

What is called pKi is the negative decadic logarithm of the Ki, by convention in mol/L. A high value points to a low Ki. Take `C1=C(c2cccnc2)C2CC[C@H](CC1)N2`: the negative logarithm of the Ki (pKi) in assay [1] was 9.02; in assay [2], 10.29.

With `C1=C(c2cncnc2)C2CC[C@H](CC1)N2`, the pKi is 7.97 in assay [1] and 9.85 in assay [2].

Consider `C1=C(c2ccnnc2)C2CC[C@H](CC1)N2`, for which the pKi in assay [1] is under 8.00; in assay [2], 7.72.

In assay [1], `Clc1ccc(C2=CCC[C@H]3CCC2N3)cn1` had a pKi of 7.92.

Consider `C1=C(c2cnccn2)C2CC[C@H](CC1)N2`, for which the figures for the negative logarithm of the Ki (pKi) in assay [1] and in assay [2] were 6.60 and 7.92, respectively.

Source of the values: ChEMBL document CHEMBL1135731, “Synthesis and nicotinic binding studies on enantiopure diazine analogues of the novel (2-chloro-5-pyridyl)-9-azabicyclo[4.2.1]non-2-ene UB-165” (J Med Chem, 2002).
